Test system: MS2 coat protein
Assay: apparent Kd, MS2 coat protein; higher = weaker binding; RNA-MaP array; FMN 200 µM where present
In short: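 Designs were transcribed by stalled E. coli RNA polymerase on Illumina sequencing-chip clusters. They were titrated with SNAP-549-labelled MS2 coat protein from 0.7 or 1.5 nM, doubling to 3 µM, in 100 mM Tris-HCl pH 7.5, 80 mM KCl, 4 mM MgCl2, BSA, DTT, yeast tRNA and Tween-20, without and then with constant ligand. The apparent Kd is the median of filtered per-cluster fits after normalisation of green signal to red-channel RNA signal and control-cluster median Fmax.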

[1] = designed as: OFF switch for flavin mononucleotide, no ligand
[2] = ligand present: flavin mononucleotide, designed as: OFF switch for flavin mononucleotide
[3] = designed as: ON switch for flavin mononucleotide, no ligand
[4] = ligand present: flavin mononucleotide, designed as: ON switch for flavin mononucleotide

Sequence | apparent Kd [1] | apparent Kd [2] | apparent Kd [3] | apparent Kd [4]
GUCAUACAUGAGGAUCACCCAUGUAAGGAUAUGCUAGCGGUCGGAAGACUGACUGCUAGCAGAAGGUACAUGAU | 67.1 nM | 92.5 nM | – | –
CUAUCGUUGCAGAAGGUUAAAUAAUUUCUCAUCAUGUUUACAUGAGGAUCACCCAUGUAUUUGUUGAAGGAUAUGCAAGUGUUG | 8.67 nM | 7.92 nM | – | –
GUGCGGUGAGGAUAUACGUAGGUGAAAAUCUGUGUGUUCCUACAUGAGGAUCACCCAUGUAGAAGGCAUGUCAC | 53.5 nM | 143 nM | – | –
GAGCCCGAUGAGAAGGGUUACAUGAGGAUCACCCAUGUCGACCUUGGCGUAACAGGAUAUCAUCGAGCUCUGUGCGUUGACCCA | 25.5 nM | 132 nM | – | –
AAGUAUAAGGGCAUUAAACAUGAGGAUCACCCAUGUACAAUAGAGGAUAUGCAUUUCGGUUUAGAGUAGAAGGUUAGAGAAUAU | 27.6 nM | 33.7 nM | – | –
AAUUCACAUGAGGAUCACCCAUGUCAGGAUAUGGUUUCACGUGUUUCUGUGCUUGAGGCCAGAAGGGACAGCUA | 65.5 nM | 76.5 nM | – | –
UGGCGCAUGUGAGGAUAUAAUGGGUAGUAACUAUUAGAAGGUACAUGAGGAUCACCCAUGUACUUGGGUUUAUCAGGAACUCCU | 7.02 nM | 6.7 nM | – | –
GAUCGCCGUGUCAGGAUAUCUUGUGUACCCACGUUAGAGAAGGGACAUGAGGAUCACCCAUGUACCCUGGUUUU | 17.6 nM | 19.2 nM | – | –
CCAACGUACAAUUUAGAUCUACAUGAGGAUCACCCAUGUACGGAGGAUAUCAGCUCGAAUAGAGCUGAGAAGGCCGAAUUAAUU | – | – | 371 nM | 89.4 nM
GGAUAGGACAGAGGAUAUACGUGCUAGAGAUACUAGCAUAAUUUCCUCACAUGAGGAUCACCCAUGUAGAAGGCUGUCCUAUCG | 6.78 nM | 46.7 nM | – | –
GUCACGAAUGUAGGAUAUCGAGUGGAAUACACUCGAGAAGGACAUGAGGAUCACCCAUGUACUAUGAAAGAUAAUAAACGUGAC | 14.9 nM | 19.5 nM | – | –
GUCAUACAUGAGGAUCACCCAUGUAAGGAUAUGCUAGCGGUCGGCUGACUGACUGCUAGCAGAAGGUACAUGAU | 64.1 nM | 90 nM | – | –
ACAAGAUCAGGAUAUACAUGAGGAUCACCCAUGUUUAUCAAAAAAAGGCUUUCAUCAUGUAGAAGGGAUCUUGU | 99 nM | 126 nM | – | –
CAGUGCAAUGUAGGAUAUGCUCAGGAAUACUGAGCAGAAGGACAUGAGGAUCACCCAUGUCAAAUGAAAGAUAAUAAAGCACUG | 14.6 nM | 18.9 nM | – | –
AAAACAUGAGGAUCACCCAUGUAAAGAUCUGUUAAUAGAAGUGAGGAUAUACUAAAUUUUAGGUAGUAGAAGGCACUGGGUACA | – | – | 23.4 nM | 27.4 nM
ACGCCCUGAGGAUAUCUUUUCCCGUACAUGAGGAUCACCCAUGUUUUCCUCCGGGCUUCGAGAGAAGGCAGGCCCA | 22.3 nM | 41.2 nM | – | –
AAAAGACAUGAGGAUCACCCAUGUGAAAACGUGCGAGGAUAUGUAUGGAAACCAUACUGUACAGAAGGCGUUUGUC | – | – | 31.2 nM | 31.6 nM
UUUAAGUCAGGAUAUCGUUAAUUUAAUUAUUUAUUUUAGUUCGAGAAGGGACAUGAGGAUCACCCAUGUAAUUU | 40.5 nM | 63.1 nM | – | –
UAGCGCUGUCGAGAGGAUAUGCGGUGAUGGACAUGAGGAUCACCCAUGUUAGCGAUAGCAUUACGGUAGAAGGCUCUACAGCUGU | – | – | 245 nM | 36 nM
AGAUAACACCAGAAGGACAUGAGGAUCACCCAUGUAGGAUAUGGGCAUCACUCGAGAAAGAAACGACCAAAUGGACACGCGGUC | – | – | 80.1 nM | 9.46 nM
GUUCAACAUGAGGAUCACCCAUGUAGAAGGCGCUCCGACAUUUUGUAGAACGAGGUGGGUGCGGGCGAGGAUAUACGUGGCGCU | 48.4 nM | 89.6 nM | – | –
UUUAUUUUUAGAGGAUAUAUUGUGUGUGAGAGAAUAGAAGGCUAAACAUGAGACACACACAUGAGGAUCACCCAUGUUAUGUUU | – | – | 62.6 nM | 52 nM
UGGUGACGUGUAGGAUAUGGAGGUGGGUUUUGGCCAGAAGGACAUGAGGAUCACCCAUGUGGUAGAGGGUUGGCGGUGGCCCGU | 17.7 nM | 15.2 nM | – | –
CAAUUUAUAACAGGAUAUGUAAUACAAUAGUUAAUAGAAGGGUUUAAUACAUGAGGAUCACCCAUGUCAUGUGUCAUAAUUACC | 33 nM | 26 nM | – | –

Sequence | apparent Kd [1] | apparent Kd [2] | apparent Kd [3] | apparent Kd [4]
AGCUAGUGAGGAUAUACGAACAUGUCAAAAGACGUGAAAUAACAUGAGGAUCACCCAUGUAGAAGGCACUAGCA | 19.2 nM | 16.7 nM | – | –
CCAGCGUAUGUGAGGAUAUGCUGGUCCUUGGAUCAGCAGAAGGCACAUGAGGAUCACCCAUGUGAGAACGUUGG | 26.5 nM | 187 nM | – | –
GUCUCCGCUCGAGGAUAUAGCUGCAUGUAGUGUCCUGAGGCACAUGAGGAUCACCCAUGUGUAGGCUAGAAGGCGACGGACACU | – | 29.2 nM | – | –
UCUCGAUGUGUAGGAUAUCUGACCACUAUGACAAGAGAAGGGCACAUGAGGAUCACCCAUGUGGAGGACCACUGGUUCAGAUUA | 40.9 nM | 51 nM | – | –
CUACGAGCGCCACAGGAUAUACUGAGACUCACAUGAGGAUCACCCAUGUCCAAUUCUCCCAAAUAGUAGAAGGGUGACGCGCUCG | – | – | 699 nM | 53.3 nM
UCGAUGCUAGGAUAUACGUAUACCUCCACCGUUGAUUCCUAACAUGAGGAUCACCCAUGUAGAAGGAGCAUCUA | 23.8 nM | 23.6 nM | – | –
GAUUUAGAGCAGGAUAUCAUAGAAUUAUAUGAAUGAGAAGGGCUCACAUGAGGAUCACCCAUGUGGUCCUAGAU | 21.1 nM | 167 nM | – | –
GCUUUAUAGAUCCAUUUUAACAACAUGAGGAUCACCCAUGUGCAGGAUAUCGUUUGUUUUAUAUUCGAGAAGGGCAAAUUCAGC | 32.5 nM | 77.6 nM | – | –
GUAGAGUCAGGAUAUACGAGAUCGAAAGAUCGGCGAUCCAUACAUGAGGAUCACCCAUGUAGAAGGGACUCUAC | 15.6 nM | 148 nM | – | –
AGAUAGUGCAGAGGAUAUCUUAAUAGAAAGAAUAGAGAAGGCUGACAUGAGGAUCACCCAUGUGAUGUCUUGAGACUACAUGGU | 48.4 nM | 336 nM | – | –
UUACUACAUGAGGAUCACCCAUGUCAGGAUAUUGUCUAUACCGUGGAAGCUGUGUCGAUAAGAAGGGACUGUAU | 20.5 nM | 34.8 nM | – | –
UUACUCAUGUAAGGAUAUGCAGCCGUUUCGGCUGCAGAAGGUACUAUAAUACAUGAGGAUCACCCAUGUCUAUUUAAUUUUUAC | – | – | 42.6 nM | 24.2 nM
GGGAGUGGAGGGAAUAACAUGAGGAUCACCCAUGUAUGGGAGAGAAGGCAGGUUGGAGGGCGAUCUGAGGAUAUUUAGACUCUU | – | – | 19.9 nM | 13.5 nM
UUAGACGUCGUAGGAUAUGUAGGAUAUUCCUACAUGAGGAUCACCCAUGUUGACAUGGAAGAAGGACAGAAGGACGAUGUCCAU | – | – | 307 nM | 4.91 nM
UUAAUUAACAAGAAGGCAUACAUGAGGAUCACCCAUGUUGUACAUGGAUAAUGAGGAUAUUGCUAAUACAUGAGGAUCACCCAU | 36.5 nM | 34.3 nM | – | –
CGGUGACAUGAGGAUCACCCAUGUUAGGAUAUACAAAAGCUCGCUCAAGGGCGGCGAAGUAGAAGGAGCGUGCC | 21.7 nM | 29.7 nM | – | –
GAUUAACAUGAGGAUCACCCAUGUGAGGAUAUGGAAUGGCUCAUUGUCUGAUUUCCGUCUAGAAGGCACAUCUU | 46.7 nM | 45 nM | – | –
GUAAACGAUGAGGAUAUAUGAUAUCAAAGCAUCAUAGAAGGCAUCACAUGAGGAUCACCCAUGUGAUCUUCUUU | 17.5 nM | 78.5 nM | – | –
AUGACAGGCAGAGCGCAACGGCGUACAUGAGGAUCACCCAUGUAGGAUAUGCUACACAAAGUGUAGCAGAAGGACAUGCGACGC | 23.4 nM | 42.2 nM | – | –
AAGUGUGGAUGAGGAUAUCAGCUGUAACUGACGUCGACAUGAGGAUCACCCAUGUUGCUAUAGGGUGAGAAGGCAUUUGCGCAA | – | – | 585 nM | 75.1 nM
UACAGACAUGAGGAUCACCCAUGUGAGGAUAUCGGUACCGAUGGCAUAAUCUGCUCGGCGAGAAGGCACAGUGU | 28 nM | 48.4 nM | – | –
AAUCCACAUGAGGAUCACCCAUGUGAGGAUAUGUCCAUAUUCGGCAAAUCGGAUAUGGACAGAAGGCACAUAAA | 32.9 nM | 87.1 nM | – | –
GGUAUCGGAGGAGGAUAUGAGCGUAUCGCUGCCUCAGAAGGCCUACUGAUACAUGAGGAUCACCCAUGUUGCGGUAAUCCUACU | 283 nM | 23.5 nM | – | –
ACAUACAUUCGAGGAUAUCGGUGAUAACUCAAACGAGAAGGCGAUUUAAAACAUAAUGCUGUAGACAUGAGGAUCACCCAUGUA | – | – | 497 nM | 137 nM

Source: the EternaBench riboswitch data
